Test results from ChEMBL document CHEMBL4627406, “Amino Acids Bearing Aromatic or Heteroaromatic Substituents as a New Class of Ligands for the Lysosomal Sialic Acid Transporter Sialin” (J Med Chem, 2020).
Activity calls are given as the source filed them. The rule behind the calls is not given here.

Key:
Sialin (Homo sapiens) [1] = target: T1, Sialin (Homo sapiens) (UniProt Q9NRA2); assay: Inhibition of human recombinant-Sialin expressed in HEK293 cells assessed as reduction in [3H]Neu5Ac uptake at 30 uM incubated for 15 mins by liquid scintillation counting method; format: cell-based
T1 sequence (whole entry): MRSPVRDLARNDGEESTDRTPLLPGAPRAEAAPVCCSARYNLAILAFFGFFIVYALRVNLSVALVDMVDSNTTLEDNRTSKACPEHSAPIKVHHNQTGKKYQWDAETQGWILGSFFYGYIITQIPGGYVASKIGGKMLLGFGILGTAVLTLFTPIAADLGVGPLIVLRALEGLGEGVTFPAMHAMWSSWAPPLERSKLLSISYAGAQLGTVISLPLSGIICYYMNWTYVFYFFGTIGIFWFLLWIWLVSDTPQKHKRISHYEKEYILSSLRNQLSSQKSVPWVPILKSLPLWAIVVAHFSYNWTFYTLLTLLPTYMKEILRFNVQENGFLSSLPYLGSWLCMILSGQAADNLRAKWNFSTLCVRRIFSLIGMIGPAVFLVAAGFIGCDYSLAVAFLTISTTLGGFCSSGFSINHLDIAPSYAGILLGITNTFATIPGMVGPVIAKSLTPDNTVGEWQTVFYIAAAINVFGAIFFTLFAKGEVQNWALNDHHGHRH
Procedure, shortened: (§1)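 HEK293 cells expressing EGFP-human sialin L22G/L23G (sorting mutant at the plasma membrane), assayed 2 days after lipofection. Uptake of [3H]Neu5Ac (12.5 nM) over 15 min at room temperature in MES-Na+ pH 5.0 with inhibitor added together with tracer. Cells washed twice ice-cold, radioactivity counted by liquid scintillation. Dose-response run in triplicate, two to three independent experiments.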

Sialin (Homo sapiens) [2] = target: T1, Sialin (Homo sapiens); assay: Inhibition of human recombinant-Sialin expressed in HEK293 cells assessed as reduction in [3H]Neu5Ac uptake at 30 to 300 uM incubated for 15 mins by liquid scintillation counting method; format: cell-based; procedure, shortened: as §1
Sialin (Homo sapiens) [3] = target: T1, Sialin (Homo sapiens); assay: Ratio of Km for Neu5Ac to Ic50 for test compound for inhibition of human recombinant-Sialin expressed in HEK293 cells assessed as reduction in [3H]Neu5Ac uptake at 30 to 300 uM incubated for 15 mins by liquid scintillation counting method; format: cell-based
Sialin (Homo sapiens) [4] = target: T1, Sialin (Homo sapiens); assay: Inhibition of human recombinant-Sialin expressed in HEK293 cells assessed as reduction in [3H]Neu5Ac transport pre-incubated for 15 mins at pH 5.5 followed by 15 mins wash at pH 7 at room temperature by liquid scintillation counting method relative to control; format: cell-based
[5] = target: Proton-coupled amino acid transporter 1 (Homo sapiens) (UniProt Q7Z2H8); assay: Inhibition of human LYAAT1 at 100 uM relative to control
Proton-coupled amino acid transporter 1 (Homo sapiens), sequence (Q7Z2H8 whole entry): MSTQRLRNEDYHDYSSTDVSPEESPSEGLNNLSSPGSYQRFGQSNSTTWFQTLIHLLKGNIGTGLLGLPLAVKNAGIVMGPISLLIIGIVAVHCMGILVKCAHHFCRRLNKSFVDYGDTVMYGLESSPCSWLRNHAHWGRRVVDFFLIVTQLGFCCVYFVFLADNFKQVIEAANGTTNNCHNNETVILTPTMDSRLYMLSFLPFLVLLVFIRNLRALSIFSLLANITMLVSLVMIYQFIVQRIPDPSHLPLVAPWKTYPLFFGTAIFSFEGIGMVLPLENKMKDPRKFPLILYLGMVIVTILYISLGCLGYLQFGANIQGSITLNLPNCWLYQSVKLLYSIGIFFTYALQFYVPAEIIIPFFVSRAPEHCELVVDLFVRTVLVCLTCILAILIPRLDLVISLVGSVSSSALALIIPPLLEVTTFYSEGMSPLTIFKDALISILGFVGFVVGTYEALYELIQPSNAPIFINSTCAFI

[6] = target: T2, Cystinosin (Homo sapiens) (UniProt O60931); assay: Inhibition of human cystinosin at 100 uM relative to control
T2 sequence (whole entry): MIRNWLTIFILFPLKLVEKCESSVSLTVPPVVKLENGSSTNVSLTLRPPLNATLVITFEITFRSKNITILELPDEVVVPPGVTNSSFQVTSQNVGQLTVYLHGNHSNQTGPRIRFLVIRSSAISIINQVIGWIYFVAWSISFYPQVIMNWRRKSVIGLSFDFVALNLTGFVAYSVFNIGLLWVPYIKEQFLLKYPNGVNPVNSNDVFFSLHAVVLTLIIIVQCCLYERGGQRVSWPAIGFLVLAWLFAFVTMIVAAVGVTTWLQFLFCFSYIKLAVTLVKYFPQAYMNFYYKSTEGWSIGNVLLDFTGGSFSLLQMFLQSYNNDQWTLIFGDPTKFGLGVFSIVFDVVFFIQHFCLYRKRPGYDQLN
Procedure, shortened: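 Human cystinosin and rat LYAAT1 expressed at the plasma membrane of HEK293 cells, assayed one day after lipofection in MES-Na+ pH 5.0. Substrates were [14C]cystine (20 μM) for cystinosin and [3H]proline (100 μM) for LYAAT1. Test agent present during uptake, run in parallel with sialin. Triplicate measurements, three independent experiments.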

Sialin (Homo sapiens) [7] = target: T1, Sialin (Homo sapiens); assay: Inhibition of human recombinant-Sialin expressed in HEK293 cells assessed as reduction in [3H]Neu5Ac uptake at 100 uM incubated for 15 mins by liquid scintillation counting method; format: cell-based; procedure, shortened: as §1
HEK293 [8] = assay: Substrate activity at EGFP-fused human Sialin L22G/L23G mutant expressed in HEK293 cells in acidic medium using tritiated compound at 2 to 100 uM by liquid scintillation counting method; format: cell-based
Procedure, shortened: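 [3H]-labelled test ligand uptake measured in HEK293 cells expressing EGFP-sialin L22G/L23G versus mock (EGFP) cells, as for Neu5Ac uptake, using 2 μM tracer. For comparison, [3H]Neu5Ac was measured at 100 μM. Acidic MES pH 5.0 medium, liquid scintillation counting.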

Sialin (Homo sapiens) [9] = target: T1, Sialin (Homo sapiens); assay: Non-competitive inhibition of human recombinant-Sialin expressed in HEK293 cells assessed as reduction in Vmax for [3H]Neu5Ac uptake at 10 uM incubated for 15 mins by liquid scintillation counting method relative to control; format: cell-based
Sialin (Homo sapiens) [10] = target: T1, Sialin (Homo sapiens); assay: Inhibition of human recombinant-Sialin expressed in HEK293 cells assessed as reduction in [3H]Neu5Ac transport at 120 uM pre-incubated for 15 mins at pH 5.5 followed by 15 or 30 mins wash at pH 7 at room temperature by liquid scintillation counting method relative to control; format: cell-based
HEK293 [11] = assay: Substrate activity mRFP-tagged human recombinant-Sialin L22G/L23G mutant expressed in HEK293 cells assessed as induction of cytosolic acidification by measuring E2GFP fluorescence at 10 mM at pH 5.5; format: cell-based
Procedure, shortened: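 HEK293 cells co-expressing the ratiometric pH probe E2GFP and mRFP-tagged human sialin L22G/L23G. Cytosolic acidification from sialin-mediated H+ co-transport was read by E2GFP fluorescence after application at pH 5.5 of Neu5Ac (10 mM) or test ligand (30 μM).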

Sialin (Homo sapiens) [12] = target: T1, Sialin (Homo sapiens); assay: Trans-stimulation of human recombinant-Sialin expressed in HEK293 cells assessed as [3H]Neu5Ac transport at 5 mM pre-incubated for 15 mins at pH 5.5 followed by 15 or 30 mins wash at pH 7 at room temperature by liquid scintillation counting method; format: cell-based

inhibition (Sialin (Homo sapiens) [1]) | inhibition (Sialin (Homo sapiens) [2]) | SMILES | also measured
Active |  | CN(C)c1ccc2c(CC(=O)NCCCC[C@H](NC(=O)OCC3c4ccccc4-c4ccccc43)C(=O)O)cc(=O)oc2c1 | 
inactive |  | O=C(OCc1cc(=O)oc2cc(O)ccc12)OCC1c2ccccc2-c2ccccc21 | 
Active |  | CN(C)c1ccc2c(CC(=O)N[C@@H](CCCCNC(=O)OCc3ccccc3)C(=O)O)cc(=O)oc2c1 | 
Active |  | O=C(Cc1cc(=O)oc2c3c4c(cc12)CCCN4CCC3)N[C@@H](CCCCNC(=O)OCc1ccccc1)C(=O)O | 
Active | Dose-dependent effect | COc1ccc2c(CSC[C@H](NC(=O)OCC3c4ccccc4-c4ccccc43)C(=O)O)cc(=O)oc2c1 | 
Active | Dose-dependent effect | COC(=O)CC[C@H](NC(=O)OCC1c2ccccc2-c2ccccc21)C(=O)O | 
inactive |  | O=C(NCCCC[C@H](NC(=O)c1cc(=O)[nH]c2ccccc12)C(=O)O)OCc1ccccc1 | 
 | Active | O=C(NCCCC[C@H](NC(=O)OCC1c2ccccc2-c2ccccc21)C(=O)O)OCc1ccccc1 | 
Active |  | O=C(NCCCC[C@H](NC(=O)OCc1cc(=O)oc2cc(O)ccc12)C(=O)O)OCc1ccccc1 | 
inactive |  | O=C(NCCCC[C@H](NC(=O)OCC1c2ccccc2-c2ccccc21)C(=O)O)OCC1c2ccccc2-c2ccccc21 | 
Active |  | CCN(CC)c1ccc2c(CC(=O)N[C@@H](CCCCNC(=O)OCc3ccccc3)C(=O)O)cc(=O)oc2c1 | 
Active | Dose-dependent effect | O=C(N[C@@H](CSCc1cc(=O)oc2cc(O)c(Cl)cc12)C(=O)O)OCC1c2ccccc2-c2ccccc21 | 
Active |  | O=C(Cc1cc(=O)oc2cc(O)ccc12)N[C@@H](CCCCNC(=O)OCc1ccccc1)C(=O)O | 

Continued, molecule first:

SMILES | inhibition (Sialin (Homo sapiens) [1]) | inhibition (Sialin (Homo sapiens) [2]) | also measured
COc1ccc(CSC[C@H](NC(=O)OCC2c3ccccc3-c3ccccc32)C(=O)O)cc1 | Active |  | 
O=C(O)CN(CC(=O)O)Cc1cc2c(cc1O)Oc1cc(O)c(CN(CC(=O)O)CC(=O)O)cc1C21OC(=O)c2ccccc21 |  | Active | 
Cc1cc(C)cc(C(=O)N(C)[C@H](Cc2ccc(-c3ccccc3)cc2)C(=O)N[C@@H](Cc2c[nH]c3ccccc23)C(=O)O)c1 |  | Active | 
O=C(O)CN(CC(=O)O)c1ccccc1OCCOc1ccccc1N(CC(=O)O)CC(=O)O |  | Active | 
CC(C)C[C@H](NC(=O)N1CCCCCC1)C(=O)N[C@H](Cc1cn(C)c2ccccc12)C(=O)N[C@H](Cc1ccccn1)C(=O)O |  |  | Ratio (Sialin (Homo sapiens) [3]): 50; inhibition (Sialin (Homo sapiens) [4]): inactive
CC(C)(C)OC(=O)C[C@H](NC(=O)OCC1c2ccccc2-c2ccccc21)C(=O)O | Active |  | 
CC(C)(C)OC(=O)NCc1ccc(C[C@@H](NC(=O)OCC2c3ccccc3-c3ccccc32)C(=O)O)cc1 |  | Active | 
O=C(N[C@@H](CS)C(=O)O)OCC1c2ccccc2-c2ccccc21 | Active |  | 
CC(C)C[C@H](NC(=O)OCC1c2ccccc2-c2ccccc21)C(=O)O | Active | Dose-dependent effect | inhibition [5]: Active; inhibition [6]: Active; inhibition (Sialin (Homo sapiens) [7]): 100%; Activity (HEK293 [8]): inactive; inhibition (Sialin (Homo sapiens) [9]): 56%; inhibition (Sialin (Homo sapiens) [10]): 55%
O=C(O)[C@@H]1OCCOCCO[C@@H](C(=O)O)[C@H](C(=O)O)OCCOCCO[C@H]1C(=O)O |  | Active | 
CC[C@H](C)[C@H](NC(=O)OCC1c2ccccc2-c2ccccc21)C(=O)O | Active |  | 
O=C(N[C@@H](CSCc1ccccc1)C(=O)O)OCC1c2ccccc2-c2ccccc21 | inactive |  | 
O=C(O)[C@@H]1CCCN1C(=O)OCC1c2ccccc2-c2ccccc21 | inactive |  | 
O=C(N[C@@H](Cc1ccccc1)C(=O)O)OCC1c2ccccc2-c2ccccc21 | Active |  | 
CC(C)(C)Oc1ccc(C[C@H](NC(=O)OCC2c3ccccc3-c3ccccc32)C(=O)O)cc1 | Active |  | 
CC(C)(C)SC[C@H](NC(=O)OCC1c2ccccc2-c2ccccc21)C(=O)O | Active |  | 
CN(Cc1cnc2nc(N)nc(N)c2n1)c1ccc(C(=O)N[C@@H](CCC(=O)O)C(=O)O)cc1 |  | Active | 
CC(C)CC(NC(=O)OCC1c2ccccc2-c2ccccc21)C(=O)O (stereo unspecified) | Active |  | 
CC(=O)N[C@H]1[C@H]([C@H](O)[C@H](O)CO)OC(O)(C(=O)O)C[C@@H]1O (stereo partly specified) |  | Active | Activity (HEK293 [8]): Active; Activity (HEK293 [11]): Active; Activity (Sialin (Homo sapiens) [12]): 130%
